Experimental findings from the RNAGym collection of RNA variant scans (doi:10.1126/science.aae0568) are described below.

B1: tRNA (parent)
chain: GUUCCGUUGGCGUAAUGGUAACGCGUCUCCCUCCUAAGGAGAAGACUGCGGGUUCGAGUCCCGUACGGAACG

Fewer inactive variants are shown than the library holds.

Variants of B1 are the subject of the series. Put plainly: yeast fitness relative to wild type (ratio to wild type); higher = fitter; tRNA-Arg(CCU), competitive growth, 37 C, YPD. In short, it runs like this: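 The tRNA-Arg(CCU) gene variants were made by chemical synthesis with a 3% per-site mutation rate at 69 sites and inserted at the native genomic locus of Saccharomyces cerevisiae. After pooling, the strains were competed in YPD at 37°C for 24 hours in six parallel replicates. Gene amplicons from the start population and each end population were read by 100-nucleotide paired-end sequencing, and Darwinian fitness relative to wild type was taken from genotype frequency changes. Genotypes needed ≥ 100 starting reads, and estimates < 0.5 were set to 0.5.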
As for GUUCCGUUGGCGUAAUGGCAACGCGUCUCCUUCCUAAGGAGAAGACUGCGGGUUCAAGUCCCGUACGCAACG [U19C C31U G56A G68C], the yeast fitness is at most 0.5. GUUCCGUUGGCGUAAUGGCAACCCGUCUCCCUCCUAAGGAGAAGACUGCGGGUUCGAGUCGCGUACGGAACG [U19C G23C C61G]: the yeast fitness is at most 0.5. As to GUUCCGUUGGCGUAAUGGCAACGUGUCUCCCUCCUAAGGAGAAGACUGCGGGUUCGAGUCCCGAACGGAACG [U19C C24U U64A], the yeast fitness turned out to be 0.73. For the variant GUUCCGUUGGCGUAAUGGCAACCCGUCUCCCUCCUAAGGAGAAGACUGCGGGCUCGAGUCCCGUACGGAACG [U19C G23C U53C], the yeast fitness amounted to 0.562. Take GUUCCGUUGGCGUAAUGGCAACGCGUCUCCCUCCUAAGGAGAAGAAUGCGGGUUCGCGUCCCGUACGGACCG [U19C C46A A57C A70C]: the yeast fitness was at most 0.5. Regarding GUUCCGUUGGCGUAAUGGCAACGCGUCUUCCUCCUAAGGAGAAGACUGCGGGUUCGAGUCCCGUACGGAACG [U19C C29U], the yeast fitness was 0.948. The figure for GUUCCGUUGGCGUAAUGGCAACGCGUCUGCCUCCUAAGGAGAAGACUGCGGGUUCGAGUCCCGUACGGAACG [U19C C29G] is 0.578; for GUUCCGUUGGCGUAAUGGCAACGCGUCUCCCUCCUAAGCACAAGACUGCGGGUUCGAGUCCCGUACGGAACG [U19C G39C G41C] it is 0.51; for GUUCCGUUGGCGUAAUGGCAACGCGUCUGCCGCCUAAGGAGAAGACUGCGGGUUCGAGUCUCGUAAGGAACG [U19C C29G U32G C61U C66A] it is at most 0.5. The figure for GUUCCGUUGGCGUAAUGGCAACGCGUCUCCCUCCUAAGGAGAAGAAUGCGGGUUCGAGUGCCGUACCGAACG [U19C C46A C60G G67C] is at most 0.5; for GUUCCGUUGGCGUAAUGGCAACGGGUCUCCCUCCUAUGGAGAAGACAGCGGGUUCGAGUCCCGUAAGGAACG [U19C C24G A37U U47A C66A] it is at most 0.5; for GUUCCGUUGGCGUAAUGGCAACGCGUCUCCCUCCUAAGGAGAAGACUGAGGGUUUGAGUCCCGUACGGAACG [U19C C49A C55U] it is at most 0.5. As to GUUCCGUUGGCGUAAUGGCAACGCGUCUUCCUCCUAAGGAGAGGACUGCGGGUUCGAGUCCCGUACGGAACG [U19C C29U A43G], the yeast fitness turned out to be 0.677. As to GUUCCGUUGGCGUAAUGGCAACGCGUCUCCCUCCUAAGGAGAAGAUUGCGGGUUCGAGUCCCGUACGGUACG [U19C C46U A69U], the yeast fitness turned out to be 0.804. As for GUUCCGUUGGCGUAAUGGCAACGCGUCUGCCUCCUAAGGCGAAGACUGCGGGUUCGAGUCCCGUACGGAACG [U19C C29G A40C], the yeast fitness is at most 0.5. With GUUCCGUUGGCGUAAUGGCAAGGCGUCUCCCUCCUAAGGAGAAGACUGCGGGUUCGAGUCCCGUUCGGAACG [U19C C22G A65U] the figure was 0.547. Regarding GUUCCGUUGGCGUAAUGGCAACGAGUCUCCCUCCUAAGGAGAAGACUGCGGGUUCGAAUCCCGUACGGAACG [U19C C24A G58A], the yeast fitness was at most 0.5. As to GUUCCGUUGGCGUAAUGGCAACGCGUCUCCCUCCUAAGGAGAAGCCUGCGGGUUCGAGUCACGUACGGAACG [U19C A45C C61A], the yeast fitness was at most 0.5. For GUUCCGUUGGCGUAAUGGCAACGCGUCUCCCUCAUAAGGAGAAGACUGCCGGUUCAAGUCCCGUACGGAACG [U19C C34A G50C G56A], the yeast fitness stood at 0.55. For the variant GUUCCGUUGGCGUAAUGGCAACGCGUCUCCCUCCUAACGAGAAGACUGCGGGUUCGAGUCCGGUACGGAACG [U19C G38C C62G], the yeast fitness is at most 0.5. Turning to GUUCCGUUGGCGUAAUGGCAACGCGUCUGCCUCCUAAGGAGAAGACUGCGGGUACGAGUCCCGUCCGGAACG [U19C C29G U54A A65C], the yeast fitness is at most 0.5. With GUUCCGUUGGCGUAAUGGCAACGCGUCUACCUCCUAGGGAGAAGACUGCGGGUUCGAGUCCCGUACGGAACG [U19C C29A A37G] the figure was at most 0.5. With GUUCCGUUGGCGUAAUGGCAACGCGUCUCCCUCCUAAGGAGAAGACUGCGGGUUAGAGUCCCGUACGGAACG [U19C C55A] the figure was 0.601.

Regarding GUUCCGUUGGCGUAAUGGCAACGCGUUUGCCUCAUAAGGAGCAGACUGCGGGUUCGAAUCCCGUGCGGAACG [U19C C27U C29G C34A A42C G58A A65G], the yeast fitness is at most 0.5.

As to GUUCCGUUGGCGUAAUGGCAACGCGUCUCCUUCUUAAGGAGAAGACUGCGGGUUCGCGUCCCGUACGGAACG [U19C C31U C34U A57C], the yeast fitness was at most 0.5.

For GUUCCGUUGGCGUAAUGGCAACGCGUCUCCAUCCUAAGGACAAGACUGCGGGUUCGAGUCCCGUACGGAACG [U19C C31A G41C], the yeast fitness amounted to 0.577. On to GUUCCGUUGGCGUAAUGGCAACGCGUCUCCCUCCUAAGGAGAAGACUGAGGGUUCGCGUCCCGUACGGAACG [U19C C49A A57C], for which the yeast fitness is 0.599. With GUUCCGUUGGCGUAAUGGCAAGGCGUCUCCCUCCUAAGGAGAAGACUGCGGGUUCGAGUCCCGUACGGAACG [U19C C22G] the figure was 0.978; with GUUCCGUUGGCGUAAUGGCAACGCGUCUCCCUCCUAAAGAGAAGACUGCGGGUUCGAGUCCCGUACGGAACG [U19C G38A], 1.01; with GUUCCGUUGGCGUAAUGGCAACGCGUCUCCAUCCUAAGGAGAAGACUGCUGGUUCGAGUCCGAUACGGAACG [U19C C31A G50U C62G G63A], at most 0.5. As for GUUCCGUUGGCGUAAUGGCAACGCGUCUCCCUCCUAAGGAGAAGCCUCCGGGUUCGAGUCCCGUACGGAACG [U19C A45C G48C], the yeast fitness turned out to be 0.57. For the variant GUUCCGUUGGCGUAAUGGCAACGCGUCUCCCUCCUAAGGAGAAGUCUGCGGGUUCGAGUCCCGUACGGAACG [U19C A45U], the yeast fitness turned out to be 0.923. For the variant GUUCCGUUGGCGUAAUGGCAACGCGUCUCCUUGCUAAGGAAAAGACUGGGGGUCCGAGUCCCGUACGGAACG [U19C C31U C33G G41A C49G U54C], the yeast fitness was at most 0.5. Regarding GUUCCGUUGGCGUAAUGGCAACGCGUCUCCAUCCUAAGGAGAAGACUGCGGGUUCGAGUCCCGUACGGAACG [U19C C31A], the yeast fitness was 0.768. Take GUUCCGUUGGCGUAAUGGCAACGUGUCUCCGUCCAAAGGAGAAGACUGCGGGUUCGAGUCACGUACGGCACG [U19C C24U C31G U35A C61A A69C]: the yeast fitness is at most 0.5. With GUUCCGUUGGCGUAAUGGCAACGCGUCUGCCUCCUAAGGAGAACACUGCGGGUUCGAGUCCCGUACGGAACG [U19C C29G G44C] the figure was 0.505; with GUUCCGUUGGCGUAAUGGCAAUGCGUCUCCCGCUUAAGGGGAAGACUGCGGGUUCGUGUCCCGUACGGAUCG [U19C C22U U32G C34U A40G A57U A70U], at most 0.5.

GUUCCGUUGGCGUAAUGGCAACGCGUCUCCCUCCUAAGGAGAAGACUGCGGGUUCGAGUCCCGUUCGGAACG [U19C A65U]: the yeast fitness worked out at 1.07.
